Laboratory results reported in ChEMBL document CHEMBL3124806, “Imidazopyridine-fused [1,3]-diazepinones: synthesis and antiproliferative activity” (Eur J Med Chem, 2014).

What was measured:
Assay type in all cases: functional
MDA-MB-468 = experiment: Cytotoxicity against human MDA-MB-468 cells assessed as cell growth at 10 uM after 48 hrs by SRB assay relative to untreated control; conditions: MDA-MB-468, 48 h, read-out: Activity
Procedure, shortened: (§1)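 NCI-60 one-dose screen: each agent added at 10 µM, cultures incubated 48 h. Endpoint by sulforhodamine B protein-binding dye read spectrophotometrically; growth expressed as percent of untreated control cells.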

MDA-MB-231 = experiment: Cytotoxicity against human MDA-MB-231 cells assessed as cell growth at 10 uM after 48 hrs by SRB assay relative to untreated control; conditions: MDA-MB-231, 48 h, read-out: Activity; procedure, shortened: as §1
MCF7 = experiment: Cytotoxicity against human MCF7 cells assessed as cell growth at 10 uM after 48 hrs by SRB assay relative to untreated control; conditions: MCF7, 48 h, read-out: Activity
Procedure, shortened: (§2)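 NCI-60 panel screen at a single concentration of 10 μM with 48 h incubation. Cell density measured by sulforhodamine B protein-binding dye and read spectrophotometrically. Growth expressed as percent of untreated control cells.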

PC-3 = experiment: Cytotoxicity against human PC3 cells assessed as cell growth at 10 uM after 48 hrs by SRB assay relative to untreated control; conditions: PC-3, 48 h, read-out: Activity; procedure, shortened: as §1
[1] = Cytotoxicity against human UO31 cells assessed as cell growth at 10 uM after 48 hrs by SRB assay relative to untreated control; conditions: UO-31, 48 h, read-out: Activity
Procedure, shortened: (§3)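 NCI-60 single-dose screen. Compounds were added to the cultures at 10 μM and incubated for 48 h. The end point was sulforhodamine B protein staining read spectrophotometrically. Growth is reported as percent of untreated control cells.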

TK-10 = experiment: Cytotoxicity against human TK10 cells assessed as cell growth at 10 uM after 48 hrs by SRB assay relative to untreated control; conditions: TK-10, 48 h, read-out: Activity; procedure, shortened: as §3
RXF 393 = experiment: Cytotoxicity against human RXF393 cells assessed as cell growth at 10 uM after 48 hrs by SRB assay relative to untreated control; conditions: RXF 393, 48 h, read-out: Activity; procedure, shortened: as §1
SK-OV-3 = experiment: Cytotoxicity against human SKOV3 cells assessed as cell growth at 10 uM after 48 hrs by SRB assay relative to untreated control; conditions: SK-OV-3, 48 h, read-out: Activity; procedure, shortened: as §3
[2] = Cytotoxicity against human NCI-ADR-RES cells assessed as cell growth at 10 uM after 48 hrs by SRB assay relative to untreated control; conditions: read-out: Activity; procedure, shortened: as §1
OVCAR-3 = experiment: Cytotoxicity against human OVCAR3 cells assessed as cell growth at 10 uM after 48 hrs by SRB assay relative to untreated control; conditions: OVCAR-3, 48 h, read-out: Activity; procedure, shortened: as §1
IGROV-1 = experiment: Cytotoxicity against human IGROV1 cells assessed as cell growth at 10 uM after 48 hrs by SRB assay relative to untreated control; conditions: IGROV-1, 48 h, read-out: Activity; procedure, shortened: as §2
UACC-62 = experiment: Cytotoxicity against human UACC62 cells assessed as cell growth at 10 uM after 48 hrs by SRB assay relative to untreated control; conditions: UACC-62, 48 h, read-out: Activity; procedure, shortened: as §3
SK-MEL-5 = experiment: Cytotoxicity against human SK-MEL-5 cells assessed as cell growth at 10 uM after 48 hrs by SRB assay relative to untreated control; conditions: SK-MEL-5, 48 h, read-out: Activity; procedure, shortened: as §3
SK-MEL-2 = experiment: Cytotoxicity against human SK-MEL-2 cells assessed as cell growth at 10 uM after 48 hrs by SRB assay relative to untreated control; conditions: SK-MEL-2, 48 h, read-out: Activity; procedure, shortened: as §1
Malme-3M = experiment: Cytotoxicity against human MALME-3M cells assessed as cell growth at 10 uM after 48 hrs by SRB assay relative to untreated control; conditions: read-out: Activity; procedure, shortened: as §2
LOX IMVI = experiment: Cytotoxicity against human LOXIMVI cells assessed as cell growth at 10 uM after 48 hrs by SRB assay relative to untreated control; conditions: read-out: Activity; procedure, shortened: as §2
U-251 = experiment: Cytotoxicity against human U251 cells assessed as cell growth at 10 uM after 48 hrs by SRB assay relative to untreated control; conditions: U-251, 48 h, read-out: Activity; procedure, shortened: as §3
SF-295 = experiment: Cytotoxicity against human SF295 cells assessed as cell growth at 10 uM after 48 hrs by SRB assay relative to untreated control; conditions: SF-295, 48 h, read-out: Activity; procedure, shortened: as §1
SF-268 = experiment: Cytotoxicity against human SF268 cells assessed as cell growth at 10 uM after 48 hrs by SRB assay relative to untreated control; conditions: SF-268, 48 h, read-out: Activity; procedure, shortened: as §1
KM12 = experiment: Cytotoxicity against human KM12 cells assessed as cell growth at 10 uM after 48 hrs by SRB assay relative to untreated control; conditions: KM12, 48 h, read-out: Activity; procedure, shortened: as §2
HT-29 = experiment: Cytotoxicity against human HT-29 cells assessed as cell growth at 10 uM after 48 hrs by SRB assay relative to untreated control; conditions: HT-29, 48 h, read-out: Activity; procedure, shortened: as §2
HCT-116 = experiment: Cytotoxicity against human HCT116 cells assessed as cell growth at 10 uM after 48 hrs by SRB assay relative to untreated control; conditions: HCT-116, 48 h, read-out: Activity; procedure, shortened: as §2
COLO 205 = experiment: Cytotoxicity against human COLO205 cells assessed as cell growth at 10 uM after 48 hrs by SRB assay relative to untreated control; conditions: COLO 205, 48 h, read-out: Activity; procedure, shortened: as §2
NCI-H522 = experiment: Cytotoxicity against human NCI-H522 cells assessed as cell growth at 10 uM after 48 hrs by SRB assay relative to untreated control; conditions: NCI-H522, 48 h, read-out: Activity; procedure, shortened: as §1
NCI-H23 = experiment: Cytotoxicity against human NCI-H23 cells assessed as cell growth at 10 uM after 48 hrs by SRB assay relative to untreated control; conditions: NCI-H23, 48 h, read-out: Activity; procedure, shortened: as §1
HOP-92 = experiment: Cytotoxicity against human HOP92 cells assessed as cell growth at 10 uM after 48 hrs by SRB assay relative to untreated control; conditions: HOP-92, 48 h, read-out: Activity; procedure, shortened: as §2
HOP-62 = experiment: Cytotoxicity against human HOP62 cells assessed as cell growth at 10 uM after 48 hrs by SRB assay relative to untreated control; conditions: HOP-62, 48 h, read-out: Activity; procedure, shortened: as §2
RPMI-8226 = experiment: Cytotoxicity against human RPMI8226 cells assessed as cell growth at 10 uM after 48 hrs by SRB assay relative to untreated control; conditions: RPMI-8226, 48 h, read-out: Activity; procedure, shortened: as §1
MOLT-4 = experiment: Cytotoxicity against human MOLT4 cells assessed as cell growth at 10 uM after 48 hrs by SRB assay relative to untreated control; conditions: MOLT-4, 48 h, read-out: Activity; procedure, shortened: as §1
K562 = experiment: Cytotoxicity against human K562 cells assessed as cell growth at 10 uM after 48 hrs by SRB assay relative to untreated control; conditions: K562, 48 h, read-out: Activity; procedure, shortened: as §2
CCRF-CEM = experiment: Cytotoxicity against human CCRF-CEM cells assessed as cell growth at 10 uM after 48 hrs by SRB assay relative to untreated control; conditions: read-out: Activity; procedure, shortened: as §2

Cc1ccc(C2=Nc3nc4ccccn4c3C(=O)[C@@H]3CCCN23)cc1
growth at 10 µM (MDA-MB-468): 94.8%
growth at 10 µM (MDA-MB-231): 93.8%
growth at 10 µM (MCF7): 89%
growth at 10 µM (PC-3): 81.9%
growth at 10 µM [1]: 80.3%
growth at 10 µM (TK-10): 110%
growth at 10 µM (RXF 393): 85.2%
growth at 10 µM (SK-OV-3): 106%
growth at 10 µM [2]: 94.9%
growth at 10 µM (OVCAR-3): 96.7%
growth at 10 µM (IGROV-1): 99.7%
growth at 10 µM (UACC-62): 101%
growth at 10 µM (SK-MEL-5): 92.5%
growth at 10 µM (SK-MEL-2): 105%
growth at 10 µM (Malme-3M): 102%
growth at 10 µM (LOX IMVI): 87.4%
growth at 10 µM (U-251): 99.1%
growth at 10 µM (SF-295): 96.7%
growth at 10 µM (SF-268): 88%
growth at 10 µM (KM12): 98.6%
growth at 10 µM (HT-29): 101%
growth at 10 µM (HCT-116): 94%
growth at 10 µM (COLO 205): 94.4%
growth at 10 µM (NCI-H522): 102%
growth at 10 µM (NCI-H23): 92%
growth at 10 µM (HOP-92): 78.3%
growth at 10 µM (HOP-62): 82.9%
growth at 10 µM (RPMI-8226): 105%
growth at 10 µM (MOLT-4): 92.4%
growth at 10 µM (K562): 104%
growth at 10 µM (CCRF-CEM): 50.2%
